pIC50, pKi: −log10 of the molar value.
Legend:
L5178Y [1] = assay: Compound was evaluated for its ability to inhibit growth by 50% at 48 hr in L5178Y murine leukemia cells; format: functional, cell-based; conditions: Mus musculus
L1210 [2] = assay: Compound was evaluated for its ability to inhibit growth by 50% at 48 hr in L1210 murine leukemia cells; format: functional, cell-based; conditions: Mus musculus, L1210, 48 h
L1210 [3] = assay: Compound was evaluated for effect on polyamine pools in the L1210 murine leukemia cell lines by the inhibition of put at 200 uM; format: functional, Mus musculus
L1210 [4] = assay: Compound was evaluated for effect on polyamine pools in the L1210 murine leukemia cell lines by the inhibition of spermidine synthase at 200 uM; format: functional, Mus musculus
L1210 [5] = assay: Compound was evaluated for effect on polyamine pools in the L1210 murine leukemia cell lines by the inhibition of spermine synthase at 200 uM; format: functional, Mus musculus
L5178Y [6] = assay: Compound was evaluated for effect on polyamine pools in the L5178Y murine leukemia cell lines by the inhibition of put at 200 uM; format: functional, Mus musculus
L5178Y [7] = assay: Compound was evaluated for effect on polyamine pools in the L5178Y murine leukemia cell lines by the inhibition of spermidine synthase at 200 uM; format: functional, Mus musculus
L5178Y [8] = assay: Compound was evaluated for effect on polyamine pools in the L5178Y murine leukemia cell lines by the inhibition of spermine synthase at 200 uM; format: functional, Mus musculus
L5178Y [9] = assay: Inhibition of growth of L5178Y murine leukemia cell line in percent of control at 200 uM; format: functional, Mus musculus; parameters: scale not given: the % may be the effect or the level left
Summary of the method: (§1)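 Cultures in RPMI 1640 with 10% Nu Serum IV and HEPES/MOPS buffer, treated at 0 h with the listed concentration from DMSO stock diluted in serum-free medium. Cell number by electronic particle counting after 48 h, expressed as % of untreated control. Average of at least three separate experiments.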

L1210 [10] = assay: Inhibition of growth of L1210 murine leukemia cell line in percent of control at 200 uM; format: functional, Mus musculus; parameters: scale not given: the % may be the effect or the level left; summary of the method: as §1
[11] = target: T1, S-methyl-5'-thioadenosine phosphorylase (Mus musculus, UniProt Q9CQ65); assay: Compound was evaluated for the inhibition of mouse liver MTA phosphorylase
T1 sequence (Q9CQ65 whole entry): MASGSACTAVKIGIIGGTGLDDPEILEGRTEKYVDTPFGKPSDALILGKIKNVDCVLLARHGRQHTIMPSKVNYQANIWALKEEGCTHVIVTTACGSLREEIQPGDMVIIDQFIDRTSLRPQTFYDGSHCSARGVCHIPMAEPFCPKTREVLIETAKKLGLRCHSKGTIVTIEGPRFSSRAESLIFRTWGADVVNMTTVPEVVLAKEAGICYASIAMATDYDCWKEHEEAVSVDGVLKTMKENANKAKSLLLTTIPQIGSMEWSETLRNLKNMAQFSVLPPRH
Summary of the method: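 Mouse liver enzyme, partially purified (acid precipitation, 65 °C heat step, DEAE-Sephacel). 0.1 mL reaction: 4 μmol potassium phosphate pH 7.4, 0.1 μmol DTT, 20 μg BSA, 50 nmol MTA, ~2 × 10^5 cpm [methyl-3H]MTA; 10 min, 37 °C. Stopped with charcoal/TCA; [3H]MTRP in supernatant counted by liquid scintillation.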

L1210 [12] = assay: Compound was evaluated for effect on polyamine pools in the L1210 murine leukemia cell lines by the inhibition of put at 600 uM; format: functional, Mus musculus
L1210 [13] = assay: Compound was evaluated for effect on polyamine pools in the L1210 murine leukemia cell lines by the inhibition of spermidine synthase at 600 uM; format: functional, Mus musculus
L5178Y [14] = assay: Compound was evaluated for effect on polyamine pools in the L5178Y murine leukemia cell lines by the inhibition of put at 60 uM; format: functional, Mus musculus
L5178Y [15] = assay: Compound was evaluated for effect on polyamine pools in the L5178Y murine leukemia cell lines by the inhibition of spermidine synthase at 60 uM; format: functional, Mus musculus
L5178Y [16] = assay: Compound was evaluated for effect on polyamine pools in the L5178Y murine leukemia cell lines by the inhibition of spermine synthase at 60 uM; format: functional, Mus musculus
L5178Y [17] = assay: Inhibition of growth of L5178Y murine leukemia cell line in percent of control at 60 uM; format: functional, Mus musculus; parameters: scale not given: the % may be the effect or the level left; summary of the method: as §1
L1210 [18] = assay: Inhibition of growth of L1210 murine leukemia cell line in percent of control at 600 uM; format: functional, Mus musculus; parameters: scale not given: the % may be the effect or the level left; summary of the method: as §1
L1210 [19] = assay: Compound was evaluated for effect on polyamine pools in the L1210 murine leukemia cell lines by the inhibition of spermine synthase at 600 uM; format: functional, Mus musculus

Work on `Nc1ncnc2c1ncn2C1O[C@H](CI)[C@@H](O)[C@H]1O` (stereo not given in full) yielded a pIC50 (L5178Y [1]) of 5.70 and a pIC50 (L1210 [2]) of 3.52.

`CSC(F)[C@H]1OC(n2cnc3c(N)ncnc32)[C@H](O)[C@@H]1O` (stereo not given in full) showed a pIC50 (L5178Y [1]) of 6.15 and a pIC50 (L1210 [2]) of 5.70.

`Nc1ncnc2c1ncn2C1O[C@H](CSCF)[C@@H](O)[C@H]1O` (stereo not given in full) was tested, and the Activity (L1210 [3]) was 0.62 nM/10e6, the Activity (L1210 [4]) was 2.93 nM (10e6*cells)-1 and the Activity (L1210 [5]) was 0.6 nM (10e6*cells)-1. For the same compound, the Activity (L5178Y [6]) was 0.41 nM (10e6*cells)-1, the Activity (L5178Y [7]) was 2.47 nM (10e6*cells)-1 and the Activity (L5178Y [8]) was 1.32 nM (10e6*cells)-1. It also gave a pIC50 (L5178Y [1]) of 3.70, a Control (L5178Y [9]) of 45% and a Control (L1210 [10]) of 67%. For the same compound, the pIC50 (L1210 [2]) was 3.52 and the pKi [11] was 5.48.

With `CSC[C@H]1O[C@@H](n2cnc3c(N)ncnc32)[C@H](O)[C@@H]1O` [METHYLTHIOADENOSINE] the Activity (L1210 [12]) was 3.64 nM (10e6*cells)-1, the Activity (L1210 [13]) was 1.59 nM (10e6*cells)-1 and the Activity (L5178Y [14]) was 1.24 nM (10e6*cells)-1. For the same compound, the Activity (L5178Y [15]) was 3.03 nM (10e6*cells)-1, the Activity (L5178Y [16]) was 0.47 nM (10e6*cells)-1 and the pIC50 (L5178Y [1]) was 4.22. For the same compound, the Control (L5178Y [17]) was 57%, the Control (L1210 [18]) was 53% and the pIC50 (L1210 [2]) was 3.22. The Activity (L1210 [19]) was 0.2 nM (10e6*cells)-1.

— ChEMBL document CHEMBL1124473, “Synthesis and antiproliferative effects of novel 5'-fluorinated analogues of 5'-deoxy-5'-(methylthio)adenosine” (J Med Chem, 1989)
